The text below walks through data of ChEMBL document CHEMBL1148398, “Design, synthesis, and biological evaluation of thio-containing compounds with serum HDL-cholesterol-elevating properties” (2004).

Holding throughout (type): functional
For test [1], the system named is Rattus norvegicus. Nature of the test: Percent change in high-density lipoprotein cholesterol following oral administration of compound in normal chow-fed rats at 100 mg/kg/day for 4 days. In short, it runs like this: (§1)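 Chow-fed male Sprague–Dawley CD rats, 60–80 g, gavaged 100 mg/kg/day for 4 days in 1.3% Tween 80/0.25% CMC. Fasted overnight, bled 24 h after the last dose. Total cholesterol and glycerol-blanked triglycerides read enzymatically; lipoproteins by FPLC with cholesterol per fraction. % change versus control; six per group, p < 0.05.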

Test [2] relates to Rattus norvegicus. The test can be described thus: Percent change in very low-density lipoprotein cholesterol following oral administration of compound in normal chow-fed rats at 100 mg/kg/day for 4 days. In short, it runs like this: as §1
For test [3], the system named is Rattus norvegicus. Nature of the test: Percent change in triglycerides following oral administration of compound in normal chow-fed rats at 100 mg/kg/day for 4 days. In short, it runs like this:
as §1

In test [4] the test system is Rattus norvegicus. Nature of the test: Percent change in triglycerides in hypercholesterolemic rats at a dose of 100 mg/kg/day for 8 days.
The test system of test [5] is Rattus norvegicus. The test can be described thus: Percent change in total plasma cholesterol following oral administration of compound in normal chow-fed rats at 100 mg/kg/day for 4 days. Summed up:
as §1

The test system of test [6] is Rattus norvegicus. Nature of the test: Percent change in low-density lipoprotein cholesterol following oral administration of compound in normal chow-fed rats at 100 mg/kg/day for 4 days. In short, it runs like this:
as §1

Test [7] concerns Rattus norvegicus. Nature of the test: Percent change in total plasma cholesterol in hypercholesterolemic rats dosed at 100 mg/kg/day for 8 days.
For test [8], the system named is Rattus norvegicus. Nature of the test: Percent change in high-density lipoprotein cholesterol in hypercholesterolemic rats dosed at 100 mg/kg/day for 8 days.

As for `CN1OCC(=O)N(c2ccc(C(C)(C)C)cc2)C1=S`, the Change in test [1] is given as 61.6%; in test [2] it was 176.5%; in test [3], -24.6%; in test [4] it was -51%; in test [5], 62%; in test [6], 2.6%. In addition, the Change in test [7] stood at 2%; in test [8], 170%.
Consider `CN1OCC(=O)N(c2cccc3c2CCC3)C1=S`, for which the Change in test [1] was 81.8%; in test [2], 68%; in test [3], -31.2%; in test [4] it was -26%; in test [5], 78.5%; in test [6], 42.3%. The figures for the Change in test [7] and in test [8] were -2% and 192%, respectively.
Turning to `CON1CC(=O)N(c2cc(Cl)ccc2C)C1=S`, the Change is recorded as 102.4% in test [1]; 249.5% in test [2]; -10.8% in test [3]; -62% in test [4]; 134.4% in test [5]; 87.5% in test [6]. For the same compound, the Change in test [7] was 41%; in test [8] it was 160%.
Turning to `Cc1cc(Cl)ccc1N1C(=O)CON(C)C1=S`, the Change in test [1] is given as 53.4%; in test [2], 114.7%; in test [3], -4.3%; in test [4], -38%; in test [5], 51.4%; in test [6] it was 20.8%. In addition, the Change worked out at 4% in test [7] and 221% in test [8].
On to `CCN1C(=S)N(CC(C)C)C(=O)C1c1ccccc1` (centres undefined), for which the Change in test [1] is recorded as -3.1%; in test [2], 33.3%; in test [3], -1.6%; in test [4], 92%; in test [5], -8.4%; in test [6] it was -9.3%. The Change in test [7] worked out at 7%; in test [8], 156%.
As to `Cc1ccc(Cl)cc1N1C(=O)CON(C)C1=S`, the Change is 83.5% in test [1]; 23.1% in test [2]; -26.2% in test [3]; -10% in test [4]; 85.7% in test [5]; 29.9% in test [6]. Besides, the Change in test [7] turned out to be 5.7%; in test [8] it was 236%.
On to `CCN1CCC(=O)N(c2ccccc2F)C1=S`, for which the Change in test [1] is listed as 55.3%; in test [2] it was 20.1%; in test [3] it was -4%; in test [4] it was -26%; in test [5] it was 48.7%; in test [6], -4%. Besides, the values for the Change in test [7] and in test [8] were 21% and 72%, respectively.
For the compound `CCN1C(=O)C(=O)N(c2c(C)cccc2C)C1=S`, the Change in test [1] was 114.4%; in test [2] it was 409.7%; in test [3], -32.8%; in test [4] it was -48%; in test [5], 138.2%; in test [6], 73.2%. Besides, the Change in test [7] was -21%; in test [8] it was 186%.
Take `CCN1CCC(=O)N(c2ccccc2C(C)C)C1=S`: the Change was 67.8% in test [1]; 35.2% in test [2]; -12.4% in test [3]; -31% in test [4]; 59.2% in test [5]; 9.8% in test [6]. The values for the Change in test [7] and in test [8] were 44% and 108%, respectively.
As for `C=CCN1CC(=O)N(c2c(C)cccc2C)C1=S`, the Change in test [1] is reported as 120.4%; in test [2] it was -45.8%; in test [3] it was -29.9%; in test [4] it was -45%; in test [5] it was 86%; in test [6], -18.8%. In addition, the results for the Change in test [7] and in test [8] were -5% and 177%, respectively.
As for `CCc1cccc(C(C)C)c1N1C(=O)CN(CC)C1=S`, the Change is reported as 48.7% in test [1]; -50% in test [2]; -12.2% in test [3]; 5% in test [4]; 30.9% in test [5]; -22.3% in test [6]. The Change is given as -62% in test [7] and 54% in test [8].
On to `CCc1cccc(C)c1N1C(=O)CN(CC)C1=S`, for which the Change in test [1] is recorded as 61.9%; in test [2] it was -29.2%; in test [3], -8.2%; in test [4] it was -10%; in test [5] it was 52.8%; in test [6], -6.5%. Besides, the Change is recorded as -19% in test [7] and 112% in test [8].
On to `CCN1CC(=O)N(c2ccccc2C)C1=S`, for which the Change is given as 54.3% in test [1]; 0% in test [2]; -25% in test [3]; 38% in test [4]; 52.1% in test [5]; 18.7% in test [6]. Also, the figures for the Change in test [7] and in test [8] were 76.5% and 164%, respectively.
Regarding `CCN1CC(=O)N(c2cc(C)ccc2C)C1=S`, the Change in test [1] is reported as 31.9%; in test [2], 31.3%; in test [3], -2.5%; in test [4] it was -6%; in test [5] it was 26.4%; in test [6] it was -8.3%. In addition, the Change in test [7] is listed as 49%; in test [8] it was 124%.
With `CC(C)c1ccccc1N1C(=O)CON(C)C1=S`, the Change in test [1] was 98.2%; in test [2] it was -8.3%; in test [3], -52.7%; in test [4], -16%; in test [5], 92.4%; in test [6], 32.1%. The Change in test [7] is 0%; in test [8] it was 95%.
Consider `CN1OCC(=O)N(C(c2ccccc2)c2ccccc2)C1=S`, for which the Change was 33.7% in test [1]; -29.3% in test [2]; -44.1% in test [3]; 9% in test [4]; 17.6% in test [5]; 43.8% in test [6]. In addition, the Change in test [7] stood at 22%; in test [8], 60%.
In the case of `CCN1CC(=O)N(c2ccccc2C(F)(F)F)C1=S`, the Change in test [1] is reported as 103.5%; in test [2], 52.6%; in test [3], -6.3%; in test [4], 35%; in test [5], 67.2%; in test [6], -13.3%. Moreover, the Change in test [7] is recorded as 18%; in test [8], 116%.
In the case of `CN1CC(=O)N(c2c(Cl)cccc2Cl)C1=S`, the Change in test [1] was 109.3%; in test [2], -3.3%; in test [3], -33.3%; in test [4] it was -43%; in test [5] it was 83.9%; in test [6] it was 39.6%. Besides, the Change in test [7] was found to be 4.6%; in test [8] it was 92%.
On to `CCN1CCC(=O)N(c2c(C)cccc2Cl)C1=S`, for which the Change in test [1] is 45.5%; in test [2], -5.3%; in test [3], -35.7%; in test [4], -16%; in test [5] it was 45.4%; in test [6], -1.1%. In addition, the Change worked out at 23% in test [7] and 199% in test [8].
Turning to `Cc1ccc(Cl)cc1N1C(=O)C(C)N(C)C1=S` (centres undefined), the Change is 67.9% in test [1]; 134.7% in test [2]; 207.2% in test [3]; -58% in test [4]; 276.5% in test [5]; 800% in test [6]. Besides, the Change is -8% in test [7] and 220% in test [8].
In the case of `CCN1CC(=O)N(c2ccc(OC(F)(F)F)cc2)C1=S`, the Change is 71.4% in test [1]; 543.5% in test [2]; 2.8% in test [3]; -72% in test [4]; 197.6% in test [5]; 127.5% in test [6]. The Change in test [7] was -1%; in test [8], 265%.
With `CN1OCC(=O)N(c2ccc(Oc3ccccc3)cc2)C1=S`, the Change in test [1] is reported as 0%; in test [2] it was -9.1%; in test [3] it was -20.5%; in test [4], -43%; in test [5], -13%; in test [6], -20.5%. Moreover, the Change is reported as -25% in test [7] and 102% in test [8].
With `Cc1cccc(Cl)c1N1C(=O)CN(C)C1=S`, the Change in test [1] is 75.7%; in test [2] it was 89.4%; in test [3] it was -37.9%; in test [4], -56%; in test [5], 71.2%; in test [6] it was 0%. The results for the Change in test [7] and in test [8] were 17% and 84%, respectively.
